From ChEMBL document CHEMBL4145471, “New 1,5 and 2,5-disubstituted tetrazoles-dependent activity towards surface barrier of Candida albicans” (Eur J Med Chem, 2018)

Assays:
Candida albicans [1] = assay: Antifungal activity against Candida albicans ATCC 90028 assessed as metabolic activity at 20 ug/ml after 48 hrs in presence of 80 ug/ml fluconazol by XTT assay relative to control
Candida albicans [2] = assay: Synergistic antifungal activity against Candida albicans ATCC 90028 at 10 ug/ml after 48 hrs in presence of 20 ug/ml fluconazol by checkerboard assay relative to control; assay type: functional
In short: (§1)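 Checkerboard per M27-A3 against ATCC 90028: fluconazole at 80–1.25 µg/mL horizontally and partner compound at 80–1.25 µg/mL vertically, 100 µL yeast inoculum per well, 35°C for 48 h. After 48 h, metabolic activity was measured by XTT reduction at 475 nm (660 nm reference) relative to untreated growth control. FIC index is the sum of the FICs; <1 was defined as synergism and >1 as antagonism.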

Candida albicans [3] = assay: Antifungal activity against Candida albicans ATCC 90028 at 0.0313 ug/ml after 48 hrs relative to control; assay type: functional
Candida albicans [4] = assay: Antifungal activity against Candida albicans ATCC 90028 at 0.125 ug/ml after 48 hrs relative to control; assay type: functional
In short: (§2)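 Planktonic broth microdilution per M27-A3 in MOPS-buffered RPMI 1640 (pH 7.0), final inoculum 1.8×10^3 cells/mL, compounds 0.0313–16 µg/mL from 1600 µg/mL stocks in ethanol or DMSO. Incubated at 35°C without agitation; OD405 read at 18 and 48 h. % inhibition was derived from test, sterility (no inoculum) and solvent growth-control wells. Amphotericin B at 0.5 µg/mL served as the 100% control.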

Candida albicans [5] = assay: Antifungal activity against Candida albicans ATCC 90028 assessed as inhibition of metabolic activity at 1.25 ug/ml after 48 hrs in presence of 10 ug/ml fluconazol by XTT assay relative to control; assay type: functional; details: values are per cent of control
In short: (§3)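 Checkerboard against strain ATCC 90028, inoculum per M27-A3: fluconazole 80-1.25 µg/mL on one axis, tetrazole 80-1.25 µg/mL on the other. Plates at 35°C for 48 h, then XTT metabolic reduction read at 475 nm (660 nm reference). Activity is the drop in mean absorbance against untreated growth control. FICs and their summed FIC index are taken at 50% reduction in metabolic activity.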

Candida albicans [6] = assay: Antifungal activity against Candida albicans ATCC 90028 at 16 ug/ml after 48 hrs relative to control; assay type: functional
In short: as §2

Candida albicans [7] = assay: Antifungal activity against Candida albicans ATCC 90028 assessed as inhibition of metabolic activity at 2.5 ug/ml after 48 hrs in presence of 5 ug/ml fluconazol by XTT assay relative to control; assay type: functional; details: values are per cent of control
In short: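 C. albicans ATCC 90028 in checkerboard: fluconazole serial dilutions (80-1.25 µg/mL) crossed with tetrazole (80-1.25 µg/mL final), M27-A3 inoculum in RPMI 1640, 35°C for 48 h. Metabolic activity measured by XTT reduction, read at 475 nm (660 nm reference). Activity expressed relative to untreated growth control absorbance.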

Candida albicans [8] = assay: Antifungal activity against Candida albicans ATCC 90028 at 1 ug/ml after 48 hrs relative to control; assay type: functional
In short: as §2

Candida albicans [9] = assay: Antifungal activity against Candida albicans ATCC 90028 at 0.25 ug/ml after 18 hrs relative to control; assay type: functional
In short: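 Fluconazole (water stock, diluted in RPMI 1640) tested by CLSI M27-A3 broth microdilution against C. albicans ATCC 90028. Inoculum 1.8×10^3 cells/mL in RPMI 1640 buffered with MOPS, pH 7.0. Incubation at 35°C without agitation, read at 18 and 48 h. Growth by OD405 and visually; inhibition % calculated against solvent growth-control wells after subtracting sterility-control wells.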

Candida albicans [10] = assay: Antifungal activity against Candida albicans ATCC 90028 assessed as inhibition of metabolic activity at 10 ug/ml after 48 hrs in presence of 10 ug/ml fluconazol by XTT assay relative to control; assay type: functional; details: ATCC 90028, 48 h, values are per cent of control
In short: as §3

Candida albicans [11] = assay: Synergistic antifungal activity against Candida albicans ATCC 90028 at 1.25 ug/ml after 48 hrs in presence of 1.25 ug/ml fluconazol by checkerboard assay relative to control; assay type: functional; details: ATCC 90028, 48 h, read-out: GI
In short: as §1

Candida albicans [12] = assay: Antifungal activity against Candida albicans ATCC 90028 assessed as metabolic activity at 80 ug/ml after 48 hrs in presence of 20 ug/ml fluconazol by XTT assay relative to control
Candida albicans [13] = assay: Antifungal activity against Candida albicans ATCC 90028 at 2 ug/ml after 48 hrs relative to control; assay type: functional
In short: as §2

Candida albicans [14] = assay: Synergistic antifungal activity against Candida albicans ATCC 90028 at 80 ug/ml after 48 hrs in presence of 80 ug/ml fluconazol by checkerboard assay relative to control; assay type: functional; details: ATCC 90028, 48 h, read-out: GI
In short: (§4)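 Checkerboard in C. albicans ATCC 90028, inoculum prepared per CLSI M27-A3 in RPMI. Fluconazole serially diluted 80-1.25 µg/mL across the plate against the partner compound at 80-1.25 µg/mL final. Incubated 48 h at 35°C. Metabolic activity read by XTT reduction at 475 nm (660 nm reference), given as % of the untreated growth control.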

Candida albicans [15] = assay: Synergistic antifungal activity against Candida albicans ATCC 90028 at 5 ug/ml after 48 hrs in presence of 20 ug/ml fluconazol by checkerboard assay relative to control; assay type: functional
In short: as §4

Candida albicans [16] = assay: Synergistic antifungal activity against Candida albicans ATCC 90028 at 20 ug/ml after 48 hrs in presence of 2.5 ug/ml fluconazol by checkerboard assay relative to control; assay type: functional
In short: (§5)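 Checkerboard microdilution (M27-A3) on C. albicans ATCC 90028 in RPMI 1640: fluconazole (80-1.25 µg/mL) crossed with tetrazole (80-1.25 µg/mL final), incubated at 35°C for 48 h. Growth by OD405 at 18 and 48 h, endpoint taken as 100% inhibition. FIC index = sum of the two agents' FICs; <1 synergism, >1 antagonism.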

Candida albicans [17] = assay: Synergistic antifungal activity against Candida albicans ATCC 90028 at 20 ug/ml after 48 hrs in presence of 40 ug/ml fluconazol by checkerboard assay relative to control; assay type: functional
In short: as §4

Candida albicans [18] = assay: Synergistic antifungal activity against Candida albicans ATCC 90028 at 10 ug/ml after 48 hrs in presence of 2.5 ug/ml fluconazol by checkerboard assay relative to control; assay type: functional
In short: as §5

Candida albicans [19] = assay: Synergistic antifungal activity against Candida albicans ATCC 90028 at 5 ug/ml after 48 hrs in presence of 5 ug/ml fluconazol by checkerboard assay relative to control; assay type: functional; details: ATCC 90028, 48 h, read-out: GI
In short: as §4

Candida albicans [20] = assay: Antifungal activity against Candida albicans ATCC 90028 assessed as inhibition of metabolic activity at 1.25 ug/ml after 48 hrs in presence of 80 ug/ml fluconazol by XTT assay relative to control; assay type: functional; details: values are per cent of control
In short: as §3

Candida albicans [21] = assay: Synergistic antifungal activity against Candida albicans ATCC 90028 at 5 ug/ml after 48 hrs in presence of 2.5 ug/ml fluconazol by checkerboard assay relative to control; assay type: functional
In short: as §5

Compound | Metabolic activity (Candida albicans [1]) [%] | growth inhibition (GI) (Candida albicans [2]) [%] | Activity (Candida albicans [3]) [%] | Activity (Candida albicans [4]) [%] | residual activity (Candida albicans [5]) [%] | Activity (Candida albicans [6]) [%] | residual activity (Candida albicans [7]) [%] | Activity (Candida albicans [8]) [%] | Activity (Candida albicans [9]) [%] | residual activity at 10 µg/mL (Candida albicans [10]) [%] | inhibition of growth at 1.25 µg/mL (Candida albicans [11]) [%] | Metabolic activity (Candida albicans [12]) [%] | Activity (Candida albicans [13]) [%] | inhibition of growth at 80 µg/mL (Candida albicans [14]) [%] | growth inhibition (GI) (Candida albicans [15]) [%] | growth inhibition (GI) (Candida albicans [16]) [%] | growth inhibition (GI) (Candida albicans [17]) [%] | growth inhibition (GI) (Candida albicans [18]) [%] | inhibition of growth at 5 µg/mL (Candida albicans [19]) [%] | residual activity (Candida albicans [20]) [%] | also measured
CCOC(=O)CCn1nnc(-c2ccccc2)n1 | 94.76 | 99.46 | 99.12 | 99.18 | 74.44 | 99.65 | 95.38 | 97.51 | 98.4 | 76.2 | 99.8 | 73.11 | 99.7 | 99.6 | 99.58 | 99.63 | 99.29 | 99.62 | 99.1 | 66.82 | growth inhibition (GI) (Candida albicans [21]): 99.77%
ClCCCn1nnnc1-c1ccccc1Cl | 81.77 | 99.61 | 99.38 | 99.43 | 62.08 | 99.39 | 100 | 98.22 | 99.96 | 75.4 | 99.7 | 70.42 | 99.14 | 99.8 | 99.67 | 99.25 | 99.34 | 99.41 | 98.8 | 62.42 | growth inhibition (GI) (Candida albicans [21]): 99.14%
Cc1ccc(-c2nnn(CCCN3CCOCC3)n2)cc1 | 69.42 | 98.99 | 99.56 | 98.96 | 100 | 99.44 | 100 | 96.58 | 98.25 | 99 | 99 | 50.83 | 98.3 | 99.5 | 99.16 | 99.31 | 98.99 | 98.46 | 98.7 | 100 | growth inhibition (GI) (Candida albicans [21]): 98.9%
